{
  "source": "paper PMC3683554",
  "about": "(Nature structural & molecular biology, 2013)",
  "key": {"[1]": {"tested_on": "bid−/− bim−/− mouse liver mitochondria (BAK)", "experiment": "MOMP assay, cyt c release from bid−/− bim−/− mouse liver mitochondria", "type": "biochemical", "conditions": "for BAK-mediated MOMP (cyt c release), bid−/− bim−/− mitochondria: 1 h incubation, peptides up to 50 μM", "how_it_was_run": "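Enriched mitochondrial fractions purified from bid−/− bim−/− mouse liver, run in parallel with bak−/− mouse liver mitochondria. Mitochondria incubated 1 h with unstapled or hydrocarbon-stapled BH3 peptides; MOMP read as cytochrome c release.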"}, "cBAK": {"tested_on": "cBAK", "experiment": "Calpain protease sensitivity assay of cBAK", "type": "biochemical, human", "conditions": "50 mM HEPES pH 7.5, 10 mM DTT, 1 µM m-calpain, 0.5 mM CaCl2, 1% CHAPS, 24°C"}, "[2]": {"target": "calpain-proteolyzed cBAK (residues 15–186) (human) (UniProt Q16611)", "experiment": "AUC"}, "[3]": {"tested_on": "bak−/− mouse liver mitochondria", "experiment": "MOMP assay with cBAK mutants or SAHBq–cBAK traps and NC BID ± ABT-737", "type": "biochemical", "conditions": "1 h incubation"}},
  "data": [
    {"molecule": "AEIIVECATQLRRVGDKLNFRI [NOXA/BIDf]", "values": [
      {"measurement": "BAK-mediated MOMP (cyt c release), bid−/− bim−/− mitochondria", "setting": "[1]", "result": "weakly active"},
      {"measurement": "Calpain sensitivity of cBAK with peptide, in CHAPS", "setting": "cBAK", "result": "enhanced protease sensitivity"}
    ]},
    {"molecule": "QPSPARAPAELEVECATQLRXFGDXLNFRQ (sidechain bridge or staple) [NOXA SAHB]", "values": [
      {"measurement": "BAK-mediated MOMP (cyt c release), bid−/− bim−/− mitochondria", "setting": "[1]", "result": "unable to robustly activate BAK"},
      {"measurement": "BAK-mediated MOMP at the highest concentration tested", "setting": "[1]; highest concentration tested", "result": "weak BAK-mediated MOMP"}
    ]},
    {"molecule": "BID SAHBa (stapled BID BH3 peptide) (from UniProt P55957 80-101)", "values": [
      {"measurement": "fold enhancement of BAK binding over the unstapled counterpart (BH3a)", "setting": "[2]", "result": 10, "unit": "fold"},
      {"measurement": "stoichiometry N", "setting": "[2]", "result": 1}
    ]},
    {"molecule": "CC[C@H](C)[C@H](NC(=O)[C@H](CO)NC(=O)[C@H](CCCNC(=N)N)NC(=O)[C@H](CC(=O)O)NC(=O)[C@H](CCSC)NC(=O)[C@H](CO)NC(=O)[C@H](CC(=O)O)NC(=O)CNC(=O)[C@@H](NC(=O)[C@H](CCC(N)=O)NC(=O)[C@H](C)NC(=O)[C@H](CC(C)C)NC(=O)[C@H](Cc1c[nH]cn1)NC(=O)[C@H](CCCNC(=N)N)NC(=O)[C@H](C)NC(=O)[C@@H](NC(=O)[C@H](CC(N)=O)NC(=O)[C@H](CCCNC(=N)N)NC(=O)[C@@H](NC(=O)[C@@H](NC(=O)[C@H](CC(=O)O)NC(=O)[C@H](CCC(=O)O)NC(C)=O)[C@@H](C)CC)[C@@H](C)CC)[C@@H](C)CC)C(C)C)C(N)=O", "note": "[BH3a]", "values": [
      {"measurement": "Calpain sensitivity of cBAK with peptide, in CHAPS", "setting": "cBAK", "result": "susceptible to proteolysis by calpain"}
    ]},
    {"molecule": "LWAAQRYGRELRXMSDXFVDSF (sidechain bridge or staple) [BAD SAHB]", "values": [
      {"measurement": "BAK-mediated MOMP (cyt c release), bid−/− bim−/− mitochondria", "setting": "[1]", "result": "unable to robustly activate BAK"}
    ]},
    {"molecule": "CN(C)CC[C@H](CSc1ccccc1)Nc1ccc(S(=O)(=O)NC(=O)c2ccc(N3CCN(Cc4ccccc4-c4ccc(Cl)cc4)CC3)cc2)cc1[N+](=O)[O-]", "note": "[ABT-737]", "values": [
      {"measurement": "Effect of ABT-737 on MOMP activity of BH2-tethered SAHBq–cBAK traps", "setting": "[3]", "result": "failed to enhance"},
      {"measurement": "Effect of ABT-737 on MOMP activity of untethered cBAK mutants", "setting": "[3]", "result": "augmented"}
    ]},
    {"molecule": "PAELEVECATQLRRFGDKLNFRQKLL [NOXAa]", "values": [
      {"measurement": "BAK-mediated MOMP (cyt c release), bid−/− bim−/− mitochondria", "setting": "[1]", "result": "largely inactive"},
      {"measurement": "Calpain sensitivity of cBAK with peptide, in CHAPS", "setting": "cBAK", "result": "unable to activate cBAK"}
    ]},
    {"molecule": "LWAAQRIGRELRRMGDEMVDSI [BAD/BIDa]", "values": [
      {"measurement": "BAK-mediated MOMP (cyt c release), bid−/− bim−/− mitochondria", "setting": "[1]", "result": "weakly active"},
      {"measurement": "Calpain sensitivity of cBAK with peptide, in CHAPS", "setting": "cBAK", "result": "enhanced protease sensitivity"}
    ]},
    {"molecule": "NLWAAQRYGRELRRMSDKFVDSFKK [BADa]", "values": [
      {"measurement": "BAK-mediated MOMP (cyt c release), bid−/− bim−/− mitochondria", "setting": "[1]", "result": "largely inactive"},
      {"measurement": "Calpain sensitivity of cBAK with peptide, in CHAPS", "setting": "cBAK", "result": "unable to activate cBAK"}
    ]}
  ]
}
